Active and inactive are the calls of the source. The rule behind the calls is not given here.

One experiment has as its system Escherichia coli. The experiment can be described thus: Antibacterial activity against Escherichia coli ATCC 25922 at 100 ug/mL after 24 hrs by disk diffusion method. It counts as functional, organism-based. In short, it runs like this:
(§1)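 Paper-disc diffusion on Mueller Hinton agar, pH 7.4 ± 0.2 at 25 °C. Whatman No. 2 discs (5 mm) were heat-sterilized at 160 °C for 30 min, loaded with DMSO test solution at 100 µg/10 µL and dried, then laid on the agar. Plates were held 1 h in the refrigerator for diffusion, then incubated 24 h at 37 °C. Inhibition zone diameter was read in mm. DMSO served as solvent control; ciprofloxacin disc as reference.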

The subject of the next experiment is Candida albicans. Briefly: Antifungal activity against Candida albicans ATCC 10231 at 100 ug/mL after 24 hrs by disk diffusion method. It counts as functional. The following applies: ATCC 10231, 24 h, read-out: DIZ. In short, it runs like this: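 Disc diffusion as for the antibacterial test, on agar medium of glucose, peptone and Sabouraud dextrose agar in distilled water, pH 5.5 ± 0.2 at 25 °C. Sterilized 5 mm paper discs were loaded with DMSO test solution at 100 µg/10 µL and dried. Plates were held 1 h refrigerated, then incubated 24 h at 37 °C. Zone of inhibition was measured in mm.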
(A growth-free zone around the sample is the usual read-out of agar diffusion tests.)

The test system of another experiment is Staphylococcus aureus. The experiment can be described thus: Antibacterial activity against Staphylococcus aureus ATCC 25923 at 100 ug/mL after 24 hrs by disk diffusion method. It counts as functional. The note with it: ATCC 25923, 24 h, read-out: DIZ. In short, it runs like this:
as §1

In the case of `COc1ccc(C(c2cn(Cc3cn(Cc4ccc(Cl)cc4)nn3)c3ccccc23)c2cn(Cc3cn(Cc4ccc(Cl)cc4)nn3)c3ccccc23)cc1`, the result in the experiment on Escherichia coli was inactive. The zone of inhibition at 100 µg/mL was 21 mm in the experiment on Candida albicans and 16 mm in the experiment on Staphylococcus aureus.

In the case of `Cc1c(C(c2ccccc2)c2c(C)n(Cc3cn(Cc4ccccc4)nn3)c3ccccc23)c2ccccc2n1Cc1cn(Cc2ccccc2)nn1`, in the experiment on Escherichia coli, the result was inactive. The zone of inhibition at 100 µg/mL with Candida albicans worked out at 16 mm; in the experiment on Staphylococcus aureus, 20 mm.

Take `COc1ccc(C(c2cn(Cc3cn(Cc4ccccc4)nn3)c3ccccc23)c2cn(Cc3cn(Cc4ccccc4)nn3)c3ccccc23)cc1`: the outcome in the experiment on Escherichia coli was inactive. In addition, the zone of inhibition at 100 µg/mL in the experiment on Candida albicans was 17 mm; in the experiment with Staphylococcus aureus, 19 mm.

Consider `Clc1ccc(Cn2cc(Cn3cc(C(c4ccccc4)c4cn(Cc5cn(Cc6ccc(Cl)cc6)nn5)c5ccccc45)c4ccccc43)nn2)cc1`, for which, in the experiment on Escherichia coli, the result was inactive. Moreover, the zone of inhibition at 100 µg/mL stood at 20 mm with Candida albicans and 17 mm in the experiment on Staphylococcus aureus.

Turning to `Brc1ccc2c(c1)c(C(c1ccccc1)c1cn(Cc3cn(Cc4ccccc4)nn3)c3ccc(Br)cc13)cn2Cc1cn(Cc2ccccc2)nn1`, in the experiment on Escherichia coli, the outcome was inactive. The zone of inhibition at 100 µg/mL was 21 mm in the experiment on Candida albicans and 16 mm in the experiment on Staphylococcus aureus.

Turning to `O=C(O)c1cn(C2CC2)c2cc(N3CCNCC3)c(F)cc2c1=O` [CIPROFLOXACIN], the zone of inhibition at 100 µg/mL with Staphylococcus aureus was determined as 22 mm.

On to `Cc1c(C(c2ccc(Cl)cc2)c2c(C)n(Cc3cn(Cc4ccccc4)nn3)c3ccccc23)c2ccccc2n1Cc1cn(Cc2ccccc2)nn1`, for which the result with Escherichia coli was inactive. Further, the zone of inhibition at 100 µg/mL came out at 18 mm in the experiment with Candida albicans and 20 mm in the experiment with Staphylococcus aureus.

Take `Cc1c(C(c2ccc(Cl)cc2)c2c(C)n(Cc3cn(Cc4ccc(Cl)cc4)nn3)c3ccccc23)c2ccccc2n1Cc1cn(Cc2ccc(Cl)cc2)nn1`: the result in the experiment with Escherichia coli was inactive. Besides, the zone of inhibition at 100 µg/mL is 18 mm in the experiment on Candida albicans and 19 mm in the experiment with Staphylococcus aureus.

Turning to `COc1ccc(C(c2c(C)n(Cc3cn(Cc4ccc(Cl)cc4)nn3)c3ccccc23)c2c(C)n(Cc3cn(Cc4ccc(Cl)cc4)nn3)c3ccccc23)cc1`, the outcome in the experiment with Escherichia coli was inactive. Besides, the zone of inhibition at 100 µg/mL in the experiment with Candida albicans worked out at 20 mm; in the experiment on Staphylococcus aureus, 16 mm.

As to `COc1ccc(C(c2cn(Cc3cn(Cc4ccccc4)nn3)c3ccc(Br)cc23)c2cn(Cc3cn(Cc4ccccc4)nn3)c3ccc(Br)cc23)cc1`, in the experiment on Escherichia coli, the result was inactive. Also, the figures for the zone of inhibition at 100 µg/mL in the experiment with Candida albicans and in the experiment on Staphylococcus aureus were 16 mm and 20 mm, respectively.

Take `c1ccc(Cn2cc(Cn3cc(C(c4ccccc4)c4cn(Cc5cn(Cc6ccccc6)nn5)c5ccccc45)c4ccccc43)nn2)cc1`: the result in the experiment with Escherichia coli was inactive. Further, the zone of inhibition at 100 µg/mL was 16 mm in the experiment on Candida albicans and 20 mm in the experiment with Staphylococcus aureus.

Regarding `Cc1c(C(c2ccccc2)c2c(C)n(Cc3cn(Cc4ccc(Cl)cc4)nn3)c3ccccc23)c2ccccc2n1Cc1cn(Cc2ccc(Cl)cc2)nn1`, the outcome in the experiment with Escherichia coli was inactive. The zone of inhibition at 100 µg/mL is 19 mm with Candida albicans and 17 mm in the experiment on Staphylococcus aureus.

Regarding `CC(=O)N1CCN(c2ccc(OCC3COC(Cn4ccnc4)(c4ccc(Cl)cc4Cl)O3)cc2)CC1` (configuration not stated) [KETOCONAZOLE], the zone of inhibition at 100 µg/mL with Candida albicans came out at 24 mm.

For the compound `COc1ccc(Cn2cc(Cn3cc(C(c4ccc(OC)cc4)c4cn(Cc5cn(Cc6ccc(OC)cc6)nn5)c5ccccc45)c4ccccc43)nn2)cc1`, in the experiment with Escherichia coli, the result was inactive. The zone of inhibition at 100 µg/mL in the experiment on Candida albicans turned out to be 16 mm; in the experiment on Staphylococcus aureus, 18 mm.

Turning to `Clc1ccc(Cn2cc(Cn3cc(C(c4ccc(Cl)cc4)c4cn(Cc5cn(Cc6ccc(Cl)cc6)nn5)c5ccccc45)c4ccccc43)nn2)cc1`, the outcome with Escherichia coli was inactive. Moreover, the zone of inhibition at 100 µg/mL in the experiment on Candida albicans was found to be 16 mm; in the experiment on Staphylococcus aureus, 20 mm.

Consider `COc1ccc(Cn2cc(Cn3cc(C(c4ccccc4)c4cn(Cc5cn(Cc6ccc(OC)cc6)nn5)c5ccccc45)c4ccccc43)nn2)cc1`, for which the result with Escherichia coli was inactive. The zone of inhibition at 100 µg/mL stood at 16 mm in the experiment on Candida albicans and 18 mm with Staphylococcus aureus.

As for `Clc1ccc(Cn2cc(Cn3cc(C(c4ccccc4)c4cn(Cc5cn(Cc6ccc(Cl)cc6)nn5)c5ccc(Br)cc45)c4cc(Br)ccc43)nn2)cc1`, the result in the experiment on Escherichia coli was inactive. In addition, the zone of inhibition at 100 µg/mL in the experiment with Candida albicans is 21 mm; with Staphylococcus aureus, 16 mm.

These data come from ChEMBL document CHEMBL1136949, “Regioselective synthesis and biological evaluation of bis(indolyl)methane derivatized 1,4-disubstituted 1,2,3-bistriazoles as anti-infective agents” (2009).
